Activity calls are given as the source filed them. The rule behind the calls is not given here.
Assays:
Mus musculus [1] = assay: In vivo inhibition of ATX in C57BL/6Rj mouse assessed as time for maximum reduction in LPA 18:2 at 30 mg/kg administered as single dose via oral gavage by LC-MS/MS analysis; format: functional
Outline: (§1)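 Same single-gavage mouse study (female C57BL/6Rj, PEG 200/MC 0.5% vehicle, n = 3, bled predose and at 1, 3, 6, 24 h); vehicle control group. Plasma (10 μL) precipitated with methanol containing LPA 17:0 internal standard. LPA 18:2 read by LC−MS/MS as peak-area ratio to LPA 17:0. % reduction = 100 − (LPA at time t / mean vehicle LPA at time t × 100).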

Autotaxin [2] = target: Autotaxin (Mus musculus, UniProt Q9R1E6); assay: Inhibition of ATX in mouse plasma assessed as reduction in LPA 18:2 production after 2 hrs by LC-MS/MS analysis
[3] = Plasma concentration in C57BL/6Rj mouse at 30 mg/kg administered as single dose via oral gavage after 24 hrs by LC-MS/MS analysis; format: ADME, organism-based
Outline: (§2)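 Female C57BL/6Rj mice, 4−5 weeks old, fasted, given one oral gavage in PEG 200/MC 0.5% (25/75 v/v) at 0.3, 1 or 3 mg/mL. Intracardiac blood under isoflurane at 1, 3, 6 and 24 h into Li-heparin; n = 3 per time point. Methanol precipitation, LC−MS/MS against an eight-level calibration curve (LLOQ 4 ng/mL).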

[4] = Apparent terminal half life in C57BL/6Rj mouse at 30 mg/kg administered as single dose via oral gavage up to 24 hrs by LC-MS/MS analysis; format: ADME, organism-based; conditions: in vivo, read-out: betat1/2(app) (converted); outline: as §2
[5] = AUC (0 to 24 hrs) in C57BL/6Rj mouse at 3 mg/kg administered as single dose via oral gavage by LC-MS/MS analysis; format: ADME, organism-based; set-up: time < 24 hr, dose 3 mg/kg, route oral; conditions: in vivo; outline: as §2
Mus musculus [6] = assay: Dose normalized AUC (0 to 24 hrs) in C57BL/6Rj mouse at 3 mg/kg administered as single dose via oral gavage by LC-MS/MS analysis; format: ADME, organism-based; conditions: in vivo; outline: as §2
[7] = Oral bioavailability in mouse at 5 mg/kg; format: ADME, organism-based; conditions: in vivo
[8] = Tmax in C57BL/6Rj mouse at 10 mg/kg administered as single dose via oral gavage up to 24 hrs by LC-MS/MS analysis; format: ADME, organism-based; conditions: in vivo; outline: as §2
Mus musculus [9] = assay: Anti-fibrotic activity in BML-induced pulmonary fibrosis C57BL/6 mouse model assessed as reduction in fibrous area with severe distortion of lung structure at 10 to 30 mg/kg, po administered bid with 7.5 hrs interval between 2 doses for 21 days relative to control; format: functional, organism-based
Outline: (§3)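 Male C57Bl/6 mice, 11 weeks at delivery, anesthetized and given intranasal bleomycin 30 μg/50 μL; PBS controls. Oral dosing twice daily, 7.5 h apart, 10 mL/kg, from challenge day for 21 days: test agent in PEG 200/0.5% MC, pirfenidone in 0.5% CMC, vehicle controls; 14−24 mice per group. Lungs stained by Mallory method, scored 1–5 (Matsuse-modified Ashcroft) as mean of 10 low-power fields; group median, Mann−Whitney.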

[10] = Tmax in C57BL/6Rj mouse at 30 mg/kg administered as single dose via oral gavage up to 24 hrs by LC-MS/MS analysis; format: ADME, organism-based; conditions: in vivo
Outline: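 Female C57BL/6Rj mice, 4−5 weeks old, given one oral gavage in PEG 200/MC 0.5% (25/75, v/v) at 3 mg/mL; fasted. Intracardiac blood under isoflurane at 1, 3, 6 and 24 h, Li-heparin. Methanol precipitation, LC−MS/MS against eight-level calibration, LLOQ 4 ng/mL. Plasma levels averaged over three mice; noncompartmental analysis for tmax.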

Mus musculus [11] = assay: Anti-fibrotic activity in BML-induced pulmonary fibrosis C57BL/6 mouse model assessed as reduction in […] 18:2 content in BALF at 30 mg/kg, po administered bid with 7.5 hrs interval between 2 doses for 21 days measured 2 hrs post last dose on day 21 by LC-MS/MS analysis relative to control; format: functional, organism-based
Outline: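 BLM model as above (intranasal 30 μg/50 μL, 21 days oral twice-daily dosing in PEG 200/0.5% MC), satellite groups. Bronchoalveolar lavage with two 0.5 mL ice-cold saline instillations, 2 h after a 30 mg/kg dose. LPA 18:2 by LC−MS/MS; PBS n = 9, BLM-vehicle n = 6, treated n = 7; mean ± SEM, one-way ANOVA with Dunnett's test.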

Mus musculus [12] = assay: In vivo inhibition of ATX in C57BL/6Rj mouse assessed as time for maximum reduction in LPA 18:2 at 3 mg/kg administered as single dose via oral gavage by LC-MS/MS analysis; format: functional; outline: as §1
[13] = Cmax in C57BL/6Rj mouse at 3 mg/kg administered as single dose via oral gavage up to 24 hrs by LC-MS/MS analysis; format: ADME, organism-based; set-up: dose 3 mg/kg, route oral; conditions: in vivo; outline: as §2
Mus musculus [14] = assay: Dose normalized Cmax in C57BL/6Rj mouse at 3 mg/kg administered as single dose via oral gavage up to 24 hrs by LC-MS/MS analysis; format: ADME, organism-based; conditions: in vivo; outline: as §2
Mus musculus [15] = assay: Anti-fibrotic activity in BML-induced pulmonary fibrosis C57BL/6 mouse model assessed as reduction in fibrotic thickening of aveolar/bronchial walls at 10 to 30 mg/kg, po administered bid with 7.5 hrs interval between 2 doses for 21 days relative to control; format: functional, organism-based; outline: as §3
[16] = AUC (0 to 24 hrs) in C57BL/6Rj mouse at 10 mg/kg administered as single dose via oral gavage by LC-MS/MS analysis; format: ADME, organism-based; set-up: dose 10 mg/kg, time < 24 hr, route oral; conditions: in vivo; outline: as §2
[17] = AUC (0 to 24 hrs) in C57BL/6Rj mouse at 30 mg/kg administered as single dose via oral gavage by LC-MS/MS analysis; format: ADME, organism-based; set-up: dose 30 mg/kg, time < 24 hr, route oral; conditions: in vivo; outline: as §2
[18] = Protein binding to dog plasma; format: ADME, cell-free, Canis lupus familiaris; conditions: read-out: PPB
Mus musculus [19] = assay: In vivo inhibition of ATX in C57BL/6Rj mouse assessed as time for maximum reduction in LPA 18:2 at 10 mg/kg administered as single dose via oral gavage by LC-MS/MS analysis; format: functional; outline: as §1
[20] = Cmax in C57BL/6Rj mouse at 30 mg/kg administered as single dose via oral gavage up to 24 hrs by LC-MS/MS analysis; format: ADME, organism-based; set-up: dose 30 mg/kg, route oral; conditions: in vivo; outline: as §2
Mus musculus [21] = assay: Dose normalized Cmax in C57BL/6Rj mouse at 10 mg/kg administered as single dose via oral gavage up to 24 hrs by LC-MS/MS analysis; format: ADME, organism-based; conditions: in vivo; outline: as §2
[22] = Plasma clearance in mouse at 1 mg/kg, iv; format: ADME, organism-based
[23] = Apparent terminal half life in C57BL/6Rj mouse at 10 mg/kg administered as single dose via oral gavage up to 24 hrs by LC-MS/MS analysis; format: ADME, organism-based; conditions: in vivo, read-out: betat1/2(app) (converted); outline: as §2
[24] = Tmax in C57BL/6Rj mouse at 3 mg/kg administered as single dose via oral gavage up to 24 hrs by LC-MS/MS analysis; format: ADME, organism-based; conditions: in vivo; outline: as §2
Autotaxin [25] = target: Autotaxin (Rattus norvegicus, UniProt Q64610); assay: Inhibition of ATX in rat plasma assessed as reduction in LPA 18:2 production after 2 hrs by LC-MS/MS analysis
[26] = Oral bioavailability in rat at 5 mg/kg; format: ADME, organism-based; conditions: in vivo
Mus musculus [27] = assay: Anti-fibrotic activity in BML-induced pulmonary fibrosis C57BL/6 mouse model assessed as lung weight at 10 to 30 mg/kg, po administered bid with 7.5 hrs interval between 2 doses for 21 days relative to control; format: functional, organism-based
[28] = Protein binding to rat plasma; format: ADME, cell-free; conditions: read-out: PPB
[29] = Plasma concentration in C57BL/6Rj mouse at 3 mg/kg administered as single dose via oral gavage after 24 hrs by LC-MS/MS analysis; format: ADME, organism-based; outline: as §2
[30] = Plasma clearance in rat at 1 mg/kg, iv; format: ADME, organism-based
Mus musculus [31] = assay: Dose normalized AUC (0 to 24 hrs) in C57BL/6Rj mouse at 10 mg/kg administered as single dose via oral gavage by LC-MS/MS analysis; format: ADME, organism-based; conditions: in vivo; outline: as §2
Cytochrome P450 3A4 = Cytochrome P450 3A4 (Homo sapiens, UniProt P08684); assay: Time-dependent inhibition of human liver microsomes CYP3A4; format: ADME
Mus musculus [32] = assay: In vivo inhibition of ATX in C57BL/6Rj mouse assessed as reduction in LPA 18:2 level in plasma at 10 mg/kg administered as single dose via oral gavage by LC-MS/MS analysis; format: functional; outline: as §1
Mus musculus [33] = assay: In vivo inhibition of ATX in C57BL/6Rj mouse assessed as reduction in LPA 18:2 level in plasma at 3 mg/kg administered as single dose via oral gavage by LC-MS/MS analysis; format: functional; outline: as §1
[34] = Apparent elimination half life in C57BL/6Rj mouse at 3 mg/kg administered as single dose via oral gavage up to 24 hrs by LC-MS/MS analysis; format: ADME, organism-based; conditions: in vivo, read-out: betat1/2(app) (converted); outline: as §2
[35] = Oral bioavailability in dog at 1 mg/kg; format: ADME, organism-based, Canis lupus familiaris; conditions: in vivo
Outline: (§4)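 Dog: from 1 mg/kg oral and intravenous doses. Clearance taken from the intravenous arm.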

Mus musculus [36] = assay: Time at which plasma concentration reach in vitro mouse plasma IC50 in C57BL/6Rj mouse at 3 mg/kg, po administered as single dose via gavage
[37] = Cmax in C57BL/6Rj mouse at 10 mg/kg administered as single dose via oral gavage up to 24 hrs by LC-MS/MS analysis; format: ADME, organism-based; set-up: dose 10 mg/kg, route oral; conditions: in vivo; outline: as §2
[38] = Protein binding to human plasma; format: ADME, cell-free; conditions: read-out: PPB
Mus musculus [39] = assay: Dose normalized AUC (0 to 24 hrs) in C57BL/6Rj mouse at 30 mg/kg administered as single dose via oral gavage by LC-MS/MS analysis; format: ADME, organism-based; conditions: in vivo; outline: as §2
Mus musculus [40] = assay: Anti-fibrotic activity in BML-induced pulmonary fibrosis C57BL/6 mouse model assessed as reduction in fibrosis with damage of pulmonary structure at 10 to 30 mg/kg, po administered bid with 7.5 hrs interval between 2 doses for 21 days relative to control; format: functional, organism-based; outline: as §3
Mus musculus [41] = assay: Dose normalized Cmax in C57BL/6Rj mouse at 30 mg/kg administered as single dose via oral gavage up to 24 hrs by LC-MS/MS analysis; format: ADME, organism-based; conditions: in vivo; outline: as §2
[42] = Protein binding to mouse plasma; format: ADME, cell-free; conditions: read-out: PPB
[43] = Plasma clearance in dog at 1 mg/kg, iv; format: ADME, organism-based, Canis lupus familiaris; outline: as §4
[44] = Plasma concentration C57BL/6Rj mouse at 10 mg/kg administered as single dose via oral gavage after 24 hrs by LC-MS/MS analysis; format: ADME, organism-based; outline: as §2
Mus musculus [45] = assay: In vivo inhibition of ATX in C57BL/6Rj mouse assessed as reduction in LPA 18:2 level in plasma at 30 mg/kg administered as single dose via oral gavage by LC-MS/MS analysis; format: functional; outline: as §1

Cytochrome P450 3A4, sequence (P08684 whole entry): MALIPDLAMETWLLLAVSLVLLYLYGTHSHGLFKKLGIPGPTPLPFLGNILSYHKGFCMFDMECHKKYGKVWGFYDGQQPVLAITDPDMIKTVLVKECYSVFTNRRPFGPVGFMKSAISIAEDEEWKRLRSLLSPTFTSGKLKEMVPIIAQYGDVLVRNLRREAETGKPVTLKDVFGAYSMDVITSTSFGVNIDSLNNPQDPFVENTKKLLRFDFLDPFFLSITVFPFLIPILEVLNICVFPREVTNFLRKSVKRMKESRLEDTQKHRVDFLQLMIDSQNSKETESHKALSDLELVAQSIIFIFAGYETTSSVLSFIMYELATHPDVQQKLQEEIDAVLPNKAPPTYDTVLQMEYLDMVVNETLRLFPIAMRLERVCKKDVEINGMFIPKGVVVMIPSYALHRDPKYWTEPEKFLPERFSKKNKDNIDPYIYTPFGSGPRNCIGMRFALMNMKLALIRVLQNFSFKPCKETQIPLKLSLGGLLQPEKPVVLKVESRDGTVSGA

IC50 (Autotaxin [2]): 418 nM
concentration at 24 h [3]: 295 ng/mL
half-life [4]: 3.79 h
AUC(0-t) at 24 h [5]: 5550 ng·h/mL
AUC/dose (Mus musculus [6]): 1851 ng·h/mL/mg/kg
bioavailability [7]: 29%
Tmax [8]: 1 h
Tmax [10]: 1 h
Cmax [13]: 1080 ng/mL
Cmax/dose (Mus musculus [14]): 358 ng/mL/(mg/kg)
AUC(0-t) at 24 h [16]: 20800 ng·h/mL
AUC(0-t) at 24 h [17]: 101000 ng·h/mL
fraction unbound [18]: < 0.01
Cmax [20]: 21400 ng/mL
Cmax/dose (Mus musculus [21]): 436 ng/mL/(mg/kg)
clearance [22]: 3.83 mL/min/kg
half-life [23]: 2.22 h
Tmax [24]: 3 h
IC50 (Autotaxin [25]): 542 nM
bioavailability [26]: 37%
fraction unbound [28]: < 0.01
concentration at 24 h [29]: 1 ng/mL
clearance [30]: 11.5 mL/min/kg
AUC/dose (Mus musculus [31]): 2079 ng·h/mL/mg/kg
TDI (Cytochrome P450 3A4): Not Active
half-life [34]: 2.21 h
bioavailability [35]: 63%
Cmax [37]: 4360 ng/mL
fraction unbound [38]: < 0.01
AUC/dose (Mus musculus [39]): 3374 ng·h/mL/mg/kg
Cmax/dose (Mus musculus [41]): 712 ng/mL/(mg/kg)
fraction unbound [42]: < 0.01
clearance [43]: 2 mL/min/kg
concentration at 24 h [44]: 4 ng/mL
Compound: CCc1nc2c(C)cc(N3CCN(CC(=O)N4CC(O)C4)CC3)cn2c1N(C)c1nc(-c2ccc(F)cc2)c(C#N)s1 [ZIRITAXESTAT]
Time (Mus musculus [1]): 3 h
Activity (Mus musculus [9]): Active
Activity (Mus musculus [11]): Active
Time (Mus musculus [12]): 3 h
Activity (Mus musculus [15]): Active
Time (Mus musculus [19]): 3 h
Activity (Mus musculus [27]): Active
inhibition in vivo at 10 mg/kg (Mus musculus [32]): 90.9%
inhibition in vivo at 3 mg/kg (Mus musculus [33]): 83.6%
Time (Mus musculus [36]): 6 h
Activity (Mus musculus [40]): Active
inhibition in vivo at 30 mg/kg (Mus musculus [45]): 95.2%

From ChEMBL document CHEMBL4049443, “Discovery of 2-[[2-Ethyl-6-[4-[2-(3-hydroxyazetidin-1-yl)-2-oxoethyl]piperazin-1-yl]-8-methylimidazo[1,2-a]pyridin-3-yl]methylamino]-4-(4-fluorophenyl)thiazole-5-carbonitrile (GLPG1690), a First-in-Class Autotaxin Inhibitor Undergoing Clinical Evaluation for the Treatment of Idiopathic Pulmonary …” (J Med Chem, 2017)
